According to publication PMC3483416 (Archives of biochemistry and biophysics, 2012):
Where two headings read alike, the source gives them in different places. No end group written: not given here.

Tests used:
full-length human BclXL = full-length human BclXL (Homo sapiens, UniProt Q07817); experiment: ITC: binding of Bid_BH3 peptide to full-length BclXL at varying pH; conditions: for TΔS / ΔH / ΔG: 25 °C, ± SD, n at least 3; for TΔS: TΔS=ΔH-ΔG; for ΔG: ΔG=RTlnKd
Method in brief: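 20-mer BH3 peptide (human Bid residues 81–100, gravimetric concentration) at 0.5–1 mM, titrated in 25 × 10 μl injections into 50 μM full-length human BclXL at 25 °C. Buffers 50 mM acetate pH 4, phosphate pH 6, Tris pH 8 or CAPS pH 10, each with 100 mM NaCl, 1 mM EDTA and 5 mM β-mercaptoethanol. Dilution heats subtracted. Kd and ΔH from a one-site fit; TΔS = ΔH − ΔG. Proton coupling assessed from buffer ionization-enthalpy dependence. ≥3 repeats.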

[1] = biological target: T1, Full-length human BclXL (residues 1-233) (human, UniProt Q07817-1 1-233); experiment: ITC
[2] = biological target: T1, Full-length human BclXL (residues 1-233); experiment: ITC; remark: listed apart in the source
[3] = biological target: T1, Full-length human BclXL (residues 1-233); experiment: ITC; remark: listed apart in the source
[4] = biological target: T1, Full-length human BclXL (residues 1-233); experiment: ITC; remark: listed apart in the source

T1 sequence (Q07817 whole entry, the tested form may be a part): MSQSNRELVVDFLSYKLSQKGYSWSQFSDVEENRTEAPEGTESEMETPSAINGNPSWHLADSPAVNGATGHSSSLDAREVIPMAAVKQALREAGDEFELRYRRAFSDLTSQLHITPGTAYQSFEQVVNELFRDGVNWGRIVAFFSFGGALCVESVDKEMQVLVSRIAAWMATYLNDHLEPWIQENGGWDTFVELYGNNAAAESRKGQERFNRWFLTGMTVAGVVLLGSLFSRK
Chain of full-length human BclXL (Q07817 whole entry, the tested form may be a part): as above

A TΔS (full-length human BclXL; pH 4, acetate) of -2.15 ± 0.03 kcal/mol, a ΔH (full-length human BclXL; pH 4, acetate) of -9.09 ± 0.20 kcal/mol and a ΔG (full-length human BclXL; pH 4, acetate) of -6.94 ± 0.08 kcal/mol were found for DIIRNIARHLAQVGDSMDRS [Bid_BH3 peptide] in this work. For the same molecule, the “optimum pH of ligand binding” value (full-length human BclXL; pH 4-10) was “optimally occurs at pH 6”, the TΔS (full-length human BclXL; pH 6, phosphate) was -5.48 ± 0.15 kcal/mol and the ΔH (full-length human BclXL; pH 6, phosphate) was -13.66 ± 0.32 kcal/mol. It also gave a ΔG (full-length human BclXL; pH 6, phosphate) of -8.17 ± 0.09 kcal/mol, a TΔS (full-length human BclXL; pH 8, Tris) of -11.58 ± 0.29 kcal/mol and a ΔH (full-length human BclXL; pH 8, Tris) of -18.39 ± 0.53 kcal/mol. It also gave a ΔG (full-length human BclXL; pH 8, Tris) of -6.80 ± 0.04 kcal/mol, a TΔS (full-length human BclXL; pH 10, CAPS) of -10.13 ± 0.31 kcal/mol and a ΔH (full-length human BclXL; pH 10, CAPS) of -16.54 ± 0.47 kcal/mol. It also gave a ΔG (full-length human BclXL; pH 10, CAPS) of -6.40 ± 0.02 kcal/mol.

A Kd [1] of 8.3 µM, a dH [1] of -9.09 kcal/mol and a Kd [2] of 1.03 µM were found for DIIRNIARHLAQVGDSMDRS [Bid_BH3 peptide (20-mer spanning residues 81-100, the BH3 domain within human Bid)] in this work. The dH [2] was -13.7 kcal/mol, the Kd [3] was 10.4 µM and the dH [3] was -18.4 kcal/mol. For the same molecule, the Kd [4] was 20.5 µM and the dH [4] was -16.5 kcal/mol.
